Tests used:
[1] = molecular target: T1, Thyrotropin-releasing hormone receptor (Rattus norvegicus, UniProt Q01717); assay: Inhibition of [3H][3-Me-His2]-TRH binding to thyrotropin releasing hormone receptor of rat forebrain
T1 sequence (Q01717 whole entry): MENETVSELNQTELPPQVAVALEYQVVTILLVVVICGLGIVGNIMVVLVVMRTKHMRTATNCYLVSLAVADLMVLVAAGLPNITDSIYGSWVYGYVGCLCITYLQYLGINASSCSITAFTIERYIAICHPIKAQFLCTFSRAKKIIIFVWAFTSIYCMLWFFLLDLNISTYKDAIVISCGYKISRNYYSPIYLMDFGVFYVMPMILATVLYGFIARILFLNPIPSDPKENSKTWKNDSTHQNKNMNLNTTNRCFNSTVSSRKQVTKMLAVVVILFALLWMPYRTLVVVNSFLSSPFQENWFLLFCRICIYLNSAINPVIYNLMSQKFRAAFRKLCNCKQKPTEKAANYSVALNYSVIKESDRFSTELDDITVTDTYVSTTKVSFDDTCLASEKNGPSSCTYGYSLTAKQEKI
How it was run: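 Rat forebrain membrane suspension in 20 mM phosphate pH 7.4, incubated 180 min at 4 °C with 2 nM [3H][3-Me-His2]TRH and varying test concentrations. Nonspecific binding defined with 10 µM TRH; Ki reported.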

[2] = Partition coefficient (logP); assay type: physicochemical; settings: octanol/water
[3] = Capacity factor of compound was determined by immobilized artificial membrane chromatography; assay type: ADME
How it was run: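 Immobilized artificial membrane HPLC, isocratic 10 mM ammonium acetate pH 5.4 at 1.0 mL/min, detection by ESI-MS (pyridinium salts) or APCI-MS (dihydropyridine prodrugs). k'IAM = (tR compound − tR citric acid)/tR citric acid, citric acid serving as void marker.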

Rattus norvegicus = assay: Maximal changes in rat hippocampal acetylcholine concentration after administration of compound through a microdialysis probe; assay type: functional, Hippocampus
How it was run: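 Male Sprague–Dawley rats (250–300 g), guide cannula in ventral hippocampus, probe (4 mm polycarbonate) inserted after 7 days. Perfused with artificial CSF plus 2 µM neostigmine at 2 µL/min; baseline is mean of three 20-min fractions. Compound perfused at 1 nmol/µL through probe; maximal ACh change expressed as % of baseline.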

[4] = Half-life of compound in rat plasma was determined; assay type: ADME, cell-free
How it was run: (§1)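 About 100 nmol compound per 1 mL rat plasma or 20% rat brain homogenate (0.1 M phosphate, pH 7.4), shaken at 37 °C. Aliquots taken at 2–90 min and quenched in ice-cold 5% acetic acid/acetonitrile, then centrifuged. Loss of compound followed by HPLC against standards in heat-denatured matrix; t1/2 from the decline.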

Mus musculus [5] = assay: Sleeping time of mice was determined after intravenous administration of compound at 15 umol/kg of Body Weight; assay type: functional
How it was run: (§2)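 Swiss Webster mice (30 ± 2 g), 8–16 per group; 15 µmol/kg compound iv via tail vein in degassed saline, vehicle controls 1.5 mL/kg. Sodium pentobarbital 60 mg/kg ip after 10 min; sleeping time timed from loss to regain of righting reflex.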

[6] = Half-life of compound in rat brain homogenate was determined; assay type: ADME, tissue-based; how it was run: as §1
Mus musculus [7] = assay: Sleeping time of mice was determined after intravenous administration of compound at 15 umol/kg of body weight; assay type: functional; how it was run: as §2
Mus musculus [8] = assay: Sleeping time decrease in mice was determined after intravenous administration of compound at 15 umol/kg of body weight; assay type: functional
How it was run: (§3)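 Swiss Webster mice (30 ± 2 g), 8–16 per group, given compound iv via tail vein in degassed saline; controls received saline 1.5 mL/kg. Sodium pentobarbital 60 mg/kg ip 10 min later; sleeping time from loss to regain of righting reflex; decrease versus saline control, mean ± SEM.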

Mus musculus [9] = assay: Sleeping time decrease in mice was determined after intravenous administration of compound at 1 umol/kg of body weight; assay type: functional
Mus musculus [10] = assay: Sleeping time decrease in mice was determined after intravenous administration of compound at 5 umol/kg of body weight; assay type: functional; how it was run: as §3
Mus musculus [11] = assay: Sleeping time decrease in mice was determined after intravenous administration of compound at 50 umol/kg of body weight; assay type: functional; how it was run: as §3
Mus musculus [12] = assay: Sleeping time decrease in mice was determined after intravenous administration of compound at 0.5 umol/kg of body weight; assay type: functional; how it was run: as §3

With `NC(=O)c1ccc[n+](CC[C@H](NC(=O)[C@@H]2CCC(=O)N2)C(=O)N2CCC[C@H]2C(N)=O)c1` as the molecule, how does the Ki [1] read?
The Ki was greater than 10 µM.

What about the logP [2] of the same molecule?
The logP was -2.18.

And the “K''IAM” value [3]?
Its value is 0.42.

And the Maximal change (Rattus norvegicus)?
The Maximal change was 216%.

Which results are given for `NC(=O)c1ccc[n+](CCC[C@H](NC(=O)[C@@H]2CCC(=O)N2)C(=O)N2CCC[C@H]2C(N)=O)c1`?
Ki [1]: > 10 µM; logP [2]: -1.74; K''IAM [3]: 0.49; Maximal change (Rattus norvegicus): 145%

With `NC(=O)[C@@H]1CCCN1C(=O)[C@H](Cc1cnc[nH]1)NC(=O)[C@@H]1CCC(=O)N1` [PROTIRELIN] as the molecule, how does the half-life [4] read?
The half-life was 11 min.

And the Ki [1]?
Its Ki is 0.0423 µM.

What about the logP [2] of the same molecule?
The logP was -1.74.

What about the “K''IAM” value [3] of the same molecule?
The value was 0.51.

What about the Maximal change (Rattus norvegicus) of the same molecule?
The Maximal change was 394%.

And the Sleeping time (Mus musculus [5])?
Its Sleeping time is 26 min.

What about the half-life [6] of the same molecule?
The half-life was 16 min.

Which Ki [1] does the source give for `NC(=O)c1ccc[n+](C[C@H](NC(=O)[C@@H]2CCC(=O)N2)C(=O)N2CCC[C@H]2C(N)=O)c1.O=C([O-])C(F)(F)F` here?
The Ki was greater than 10 µM.

And the logP [2]?
The logP was -2.64.

What about the “K''IAM” value [3] of the same molecule?
Its value is 0.3.

And the Maximal change (Rattus norvegicus)?
Its Maximal change is 279%.

And the Sleeping time (Mus musculus [5])?
Its Sleeping time is 75.9 min.

For `NC(=O)C1=CN(C[C@H](NC(=O)[C@@H]2CCC(=O)N2)C(=O)N2CCC[C@H]2C(N)=O)C=CC1`, which Sleeping time (Mus musculus [7]) is on record?
The Sleeping time was 19.4 min.

And the Sleeping time (Mus musculus [8])?
Its Sleeping time is 23.2 min.

What about the Sleeping time (Mus musculus [9]) of the same molecule?
The Sleeping time was 5.4 min.

And the logP [2]?
The logP was -3.29.

What about the Sleeping time (Mus musculus [10]) of the same molecule?
The Sleeping time was 14.1 min.

And the “K''IAM” value [3]?
The value was 0.55.

And the Sleeping time (Mus musculus [11])?
Its Sleeping time is 24.2 min.

What about the Sleeping time (Mus musculus [12]) of the same molecule?
The Sleeping time was 2.8 min.

Which logP [2] does the source give for `NC(=O)C1=CN(CCC[C@H](NC(=O)[C@@H]2CCC(=O)N2)C(=O)N2CCC[C@H]2C(N)=O)C=CC1` here?
Its logP is -2.39.

And the “K''IAM” value [3]?
Its value is 1.47.

And the Sleeping time (Mus musculus [5])?
Its Sleeping time is 58.1 min.

With `NC(=O)C1=CN(CCCCC(NC(=O)[C@@H]2CCC(=O)N2)C(=O)N2CCC[C@H]2C(N)=O)C=CC1` (stereo partly specified) as the molecule, how does the logP [2] read?
Its logP is -1.94.

What about the “K''IAM” value [3] of the same molecule?
The value was 2.3.

And the Sleeping time (Mus musculus [5])?
The Sleeping time was 48.8 min.

With `NC(=O)c1ccc[n+](CCCC[C@H](NC(=O)[C@@H]2CCC(=O)N2)C(=O)N2CCC[C@H]2C(N)=O)c1` as the molecule, how does the Ki [1] read?
The Ki was greater than 10 µM.

What about the logP [2] of the same molecule?
The logP was -1.29.

And the “K''IAM” value [3]?
Its value is 0.6.

And the Maximal change (Rattus norvegicus)?
The Maximal change was 242%.

Which logP [2] does the source give for `NC(=O)C1=CN(CCC(NC(=O)[C@@H]2CCC(=O)N2)C(=O)N2CCC[C@H]2C(N)=O)C=CC1` (stereo partly specified) here?
The logP was -2.84.

What about the “K''IAM” value [3] of the same molecule?
The value was 0.8.

What about the Sleeping time (Mus musculus [5]) of the same molecule?
Its Sleeping time is 44.7 min.

From ChEMBL document CHEMBL1137824, “Centrally acting and metabolically stable thyrotropin-releasing hormone analogues by replacement of histidine with substituted pyridinium” (J Med Chem, 2004)
